Measurements taken from ChEMBL document CHEMBL4834426, “Antimalarial Benzimidazole Derivatives Incorporating Phenolic Mannich Base Side Chains Inhibit Microtubule and Hemozoin Formation: Structure-Activity Relationship and In Vivo Oral Efficacy Studies” (J Med Chem, 2021).
Converted amounts (≈) assume the structure as drawn. The source made the active and inactive calls. No cut-off for these calls is given here.

Columns and labels:
Plasmodium falciparum [1] = test: Antiplasmodial activity against […] Plasmodium falciparum NF54 early gametocytes transfected with GFP-Luc […] at 1 uM incubated for 48 hrs by microscopy based luciferase reporter gene assay relative to control; format: functional
How it was run: (§1)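 NF54-Pfs16-GFP-Luc gametocytes, assays set up day 5 (early, stage II/III) or day 10 (late, stage IV/V). Culture at 2−3% gametocytemia, 1.5% hematocrit, 48 h drug exposure at 37 °C under 90% N₂/5% O₂/5% CO₂. Lysates mixed with luciferin; bioluminescence read with 10 s integration. Dual-point: one biological repeat in technical triplicate. Methylene blue (5 μM) reference.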

Plasmodium falciparum [2] = test: Antimalarial activity against asexual blood stage drug-sensitive Plasmodium falciparum NF54 infected in erythrocytes assessed as reduction in parasitemia incubated up to 72 hrs by [3H]hypoxanthine incorporation assay; format: functional, organism-based
How it was run: (§2)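 [³H]-Hypoxanthine incorporation assay (modified) on asexual blood-stage P. falciparum in vitro. IC₅₀ values are means of ≥2 independent experiments.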

Plasmodium falciparum [3] = test: Antiplasmodial activity against […] Plasmodium falciparum NF54 late gametocytes transfected with GFP-Luc […] at 5 uM incubated for 48 hrs by microscopy based luciferase reporter gene assay relative to control; format: functional; how it was run: as §1
[4] = Metabolic stability in mouse liver microsomes assessed as compound remaining at 1 uM incubated for 30 mins by LC-MS/MS analysis; format: ADME, Microsome; conditions: read-out: Stabilty
How it was run: (§3)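 Single-point design: 1 μM compound with 0.4 mg/mL liver microsomes in 0.1 M phosphate buffer pH 7.4 for 30 min. Quenched with ice-cold acetonitrile containing carbamazepine internal standard, centrifuged, analyzed by LC−MS/MS. Percent remaining from internal-standard-corrected peak areas at 30 min versus 0 min. Propranolol, midazolam and MMV390048 as controls.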

Plasmodium falciparum [5] = test: Antiplasmodial activity against […] Plasmodium falciparum NF54 early gametocytes transfected with GFP-Luc […] at 5 uM incubated for 48 hrs by microscopy based luciferase reporter gene assay relative to control; format: functional; how it was run: as §1
Plasmodium falciparum [6] = test: Antimalarial activity against asexual blood stage multi drug-resistant Plasmodium falciparum K1 infected in erythrocytes assessed as reduction in parasitemia incubated up to 72 hrs by [3H]hypoxanthine incorporation assay; format: functional, organism-based; how it was run: as §2
[7] = tested on: Plasmodium falciparum NF54; test: Inhibition of tubulin polymerization in […] Plasmodium falciparum NF54 early gametocytes at 2400 nM incubated for 24 hrs by tubulin tracker Oregon Green staining method
How it was run: (§4)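 Treatment at 600 nM for asexual parasites (~1% parasitemia, 5% hematocrit, sorbitol-synchronized rings) or 2400 nM for early gametocytes (~2% gametocytemia, 2% hematocrit, 20% I/60% II/20% III). 24 h at 37 °C, 90% N₂/5% CO₂/5% O₂, DMSO <0.1%. Stained with 250 nM Tubulin Tracker Oregon Green 488 for 30 min and Hoechst (100 nM) for 10 min. PBS-washed, imaged live by confocal microscopy. Colchicine (20 μM) positive control.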

[8] = Selectivity index, ratio of IC50 for Cytotoxicity against CHO cells assessed as inhibition of cell viability by MTT assay to IC50 for antimalarial activity against asexual blood stage Plasmodium falciparum NF54 assessed as reduction in parasitemia incubated up to 72 hrs by [3H]hypoxanthine incorporation assay; format: toxicity, cell-based; conditions: hamster, read-out: Selectivity Index
How it was run: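 Selectivity index is IC₅₀(CHO)/IC₅₀(NF54). […] IC₅₀ came from nonlinear dose-response fitting. Parasite IC₅₀ came from the [³H]-hypoxanthine assay.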

[9] = tested on: Plasmodium falciparum NF54; test: Inhibition of tubulin polymerization in asexual blood stage Plasmodium falciparum NF54 at 600 nM incubated for 24 hrs by tubulin tracker Oregon Green staining method; how it was run: as §4
[10] = Resistance index, ratio of IC50 for antimalarial activity against asexual blood stage multi drug-resistant Plasmodium falciparum K1 to IC50 for antimalarial activity against asexual blood stage drug-sensitive Plasmodium falciparum NF54; format: functional
How it was run: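 Resistance index is IC₅₀(K1)/IC₅₀(NF54). Both IC₅₀s came from the [³H]-hypoxanthine incorporation assay, as means of ≥2 independent experiments.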

CHO = test: Cytotoxicity against CHO cells assessed as inhibition of cell viability by MTT assay; format: cell-based; conditions: Cricetulus griseus
[11] = tested on: Plasmodium falciparum NF54; test: Inhibition of tubulin polymerization in asexual stage (II) Plasmodium falciparum NF54 early gametocytes at 2400 nM incubated for 24 hrs by tubulin tracker Oregon Green staining method; how it was run: as §4
[12] = Metabolic stability in human liver microsomes assessed as compound remaining at 1 uM incubated for 30 mins by LC-MS/MS analysis; format: ADME, Microsome; conditions: read-out: Stabilty; how it was run: as §3
Plasmodium falciparum [13] = test: Antiplasmodial activity against […] Plasmodium falciparum NF54 late gametocytes transfected with GFP-Luc […] at 1 uM incubated for 48 hrs by microscopy based luciferase reporter gene assay relative to control; format: functional; how it was run: as §1
Hemozoin [14] = test: Inhibition of Beta-hematin in early ring stage Plasmodium falciparum parasitized red blood cells assessed as hemozoin formation formation after 32 hrs by Giemsa staining based haemocytometric counting method
[15] = Metabolic stability in rat liver microsomes assessed as compound remaining at 1 uM incubated for 30 mins by LC-MS/MS analysis; format: ADME, Microsome; conditions: read-out: Stabilty; how it was run: as §3
Hemozoin [16] = test: Inhibition of beta-hematin formation […] incubated for 5 hrs by NP40 detergent-mediated assay
How it was run: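 Cell-free β-hematin formation assay in NP-40 (305.5 μM) lipid-mimic medium. Compounds from 20 mM stock serially diluted across wells, in duplicate. Hematin suspended in 1 M acetate buffer pH 4.8; plates incubated ~5 h at 37 °C. Then pyridine solution (with HEPES pH 7.4) and acetone added; absorbance at 405 nm. IC₅₀ by curve fit.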

[17] = Kinetic solubility of the compound in pH 6.5 incubated for 24 hrs by HPLC-DAD analysis; format: physicochemical; conditions: buffer, read-out: Kinetic_solubility
How it was run: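 Miniaturized shake-flask method. 10 mM DMSO stock dried down, phosphate buffer pH 6.5 added, shaken 24 h at 25 °C. Centrifuged 3500g for 15 min; supernatant analyzed by HPLC-DAD against 10−220 μM DMSO calibration curve. Reserpine, hydrocortisone and MMV390048 as controls.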

Plasmodium berghei = test: Antimalarial activity against GFP-transfected Plasmodium berghei ANKA infected in NMRI mouse model assessed as reduction in parasitemia at 50 mg/kg, po dosed 4 times relative to control; format: functional; set-up: scale not given: the % may be the effect or the level left
How it was run: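 Mice (n = 3) infected with GFP-transfected P. berghei ANKA. Compound in 70% Tween-80/30% ethanol, diluted 10-fold in water, given orally at 4, 24, 48 and 72 h post-infection. Blood taken day 4 (96 h); parasitemia by flow cytometry, detection limit 0.1%. Activity = difference in mean % parasitemia between control and treated, as % of control.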

[18] = tested on: Plasmodium falciparum NF54; test: Inhibition of tubulin polymerization in asexual stage (I) Plasmodium falciparum NF54 early gametocytes at 2400 nM incubated for 24 hrs by tubulin tracker Oregon Green staining method; how it was run: as §4
Plasmodium falciparum [19] = test: Antiplasmodial activity against […] Plasmodium falciparum NF54 early gametocytes transfected with GFP-Luc […] incubated for 48 hrs by microscopy based luciferase reporter gene assay relative to control; format: functional, organism-based; conditions: NF54, 48 h
How it was run: (§5)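 Transgenic NF54-Pfs16-GFP-Luc gametocytes, read by luciferase reporter. Early assays were set up on day 5 (50% stage II/50% stage III) and late assays on day 10 (40% stage IV/60% stage V). Luciferin was added to lysates at room temperature and bioluminescence read. Methylene blue (5 μM) was the reference. Single-point screens at 1 and 5 μM used n=1 in technical triplicate. IC₅₀ came from a normalized nonlinear fit, n≥3 in triplicate.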

Plasmodium falciparum [20] = test: Antiplasmodial activity against […] Plasmodium falciparum NF54 late gametocytes transfected with GFP-Luc […] incubated for 48 hrs by microscopy based luciferase reporter gene assay relative to control; format: functional, organism-based; conditions: NF54, 48 h; how it was run: as §5
[21] = AUC (0 to t) in Balb/c mouse at 3 mg/kg, iv measured up to 24 hrs by LC-MS/MS analysis; format: ADME, organism-based; set-up: dose 3 mg/kg, time <=24; conditions: in vivo
How it was run: (§6)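 Intravenous dosing in male Balb/c mice, fed ad libitum. Tail-vein blood sampled into heparinized tubes at 0.17, 0.5, 1, 3, 5, 7, 9 and 24 h, frozen at −80 °C. Blood extracted by acetonitrile protein precipitation with internal standard; LC−MS/MS quantitation, LOQ 2 ng/mL. Noncompartmental analysis based on curve stripping.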

[22] = Oral bioavailability in Balb/c mouse at 10 mg/kg measured up to 24 hrs by LC-MS/MS analysis; format: ADME, organism-based; conditions: in vivo
How it was run: (§7)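 Male Balb/c mice, not fasted, food and water ad libitum; single oral dose. Tail-vein blood into heparinized tubes at 0.5, 1, 3, 5, 7, 9 and 24 h, stored at −80 °C. Whole blood protein-precipitated with acetonitrile containing internal standard, analyzed by LC−MS/MS (LOQ 2 ng/mL). Parameters by noncompartmental analysis with curve stripping. Mean of three mice per point.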

[23] = AUC (0 to t) in Balb/c mouse at 10 mg/kg, po measured up to 24 hrs by LC-MS/MS analysis; format: ADME, organism-based; set-up: dose 10 mg/kg, time <=24; conditions: in vivo; how it was run: as §7
[24] = Volume of distribution in Balb/c mouse at 3 mg/kg, iv measured up to 24 hrs by LC-MS/MS analysis; format: ADME, organism-based; conditions: in vivo; how it was run: as §6
[25] = Tmax in Balb/c mouse at 10 mg/kg, po measured up to 24 hrs by LC-MS/MS analysis; format: ADME, organism-based; conditions: in vivo; how it was run: as §7
[26] = Cmax in Balb/c mouse at 10 mg/kg, po measured up to 24 hrs by LC-MS/MS analysis; format: ADME, organism-based; set-up: route oral, dose 10 mg/kg, time <=24; conditions: in vivo; how it was run: as §7
[27] = Clearance in Balb/c mouse at 3 mg/kg, iv measured up to 24 hrs by LC-MS/MS analysis; format: ADME, organism-based; conditions: in vivo; how it was run: as §6
[28] = Volume of distribution at steady state in Balb/c mouse at 3 mg/kg, iv measured up to 24 hrs by LC-MS/MS analysis; format: ADME, organism-based; conditions: in vivo, read-out: Vdss; how it was run: as §6
[29] = Inhibition of tubulin polymerization in asexual blood stage Plasmodium falciparum NF54

| Structure (SMILES) | inhibition at 1 µM (Plasmodium falciparum [1]) | IC50 (Plasmodium falciparum [2]) | inhibition at 5 µM (Plasmodium falciparum [3]) | remaining at 0.5 h, 1 µM [4] | inhibition at 5 µM (Plasmodium falciparum [5]) | IC50 (Plasmodium falciparum [6]) | selectivity ratio at 72 h [8] | Ratio IC50 [10] | IC50 (CHO) | remaining at 0.5 h, 1 µM [12] | inhibition at 1 µM (Plasmodium falciparum [13]) | Activity (Hemozoin [14]) | remaining at 0.5 h, 1 µM [15] | IC50 (Hemozoin [16]) | solubility kinetic at 24 h [17] | Activity (Plasmodium berghei) | IC50 [29] | further results |
| --- | --- | --- | --- | --- | --- | --- | --- | --- | --- | --- | --- | --- | --- | --- | --- | --- | --- | --- |
| CCNCc1cc(Cl)cc(Nc2nc3ccccc3[nH]2)c1O | 0% | 0.3 µM | 31% | 97% | 23% | 0.88 µM | > 166 | 2.93 | > 50 µM | 93% | 0% | Active | 98% | 12.7 µM | 200 µM (≈ 63.4 µg/mL) | <40% |  | inhibition [7]: Active; inhibition [9]: Active; inhibition [11]: Active; inhibition [18]: inactive |
| CCNCc1cc(Cl)cc(Nc2nc3ccccc3n2Cc2ccc(C(F)(F)F)cc2)c1O | 66% | 0.28 µM | 8% | 73% | 91% | 0.11 µM | 121 | 0.39 | 33.8 µM | 94% | 0% | inactive | 66% | 33.3 µM | 12 µM (≈ 5.7 µg/mL) | <40% |  | IC50 (Plasmodium falciparum [19]): 0.43 µM; IC50 (Plasmodium falciparum [20]): > 5 µM |
| CCNCc1cc(Cl)cc(Nc2nc3cc(F)c(F)cc3[nH]2)c1O | 0% | 0.25 µM | 0% | 98% | 35% | 0.78 µM | > 200 | 3.12 | > 50 µM | > 99% | 0% | Active | > 99% | 7.15 µM | 12 µM (≈ 4.23 µg/mL) | <40% |  | AUCt [21]: 65 µmol·min/L; bioavailability [22]: 5%; AUCt [23]: 11 µmol·min/L; Vd [24]: 96 L/kg; Tmax [25]: 42 min; Cmax [26]: 26 nM; clearance [27]: 151 mL/min/kg; Vd [28]: 58 L/kg |
| CCCSc1ccc2[nH]c(NC(=O)OC)nc2c1 [ALBENDAZOLE] |  |  |  |  |  |  |  |  |  |  |  |  |  |  |  |  | 30 µM |  |
| COc1cc2c(c(OC)c1OC)-c1ccc(OC)c(=O)cc1[C@@H](NC(C)=O)CC2 [COLCHICINE] |  |  |  |  |  |  |  |  |  |  |  |  |  |  |  |  | 10 µM |  |
| COC(=O)Nc1nc2cc(C(=O)c3cccs3)ccc2[nH]1 [NOCODAZOLE] |  |  |  |  |  |  |  |  |  |  |  |  |  |  |  |  | 17 µM |  |
| COC(=O)Nc1nc2cc(C(=O)c3ccccc3)ccc2[nH]1 [MEBENDAZOLE] |  |  |  |  |  |  |  |  |  |  |  |  |  |  |  |  | 200 µM |  |
